Assay results: ChEMBL document CHEMBL4014335, “Activation of Phenyl 4-(2-Oxo-3-alkylimidazolidin-1-yl)benzenesulfonates Prodrugs by CYP1A1 as New Antimitotics Targeting Breast Cancer Cells” (J Med Chem, 2017)

Experiments:
HT-29 = assay: Antiproliferative activity against human HT-29 cells after 48 hrs by SRB assay; format: functional, cell-based; conditions: HT-29, 48 h
Outline: (§1)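 SRB assay run as in the NCI screen with slight modifications. Seeding: HT-29 5.0 x 10^3, M21 3.5 x 10^3, MCF7 7.5 x 10^3 cells; cells preincubated 24 h. Drug in DMSO added at 0.75 to 1.0 x 10^5 nM for 48 h. TCA fixation, sulforhodamine B staining, absorbance 530-565 nm. At least two experiments in triplicate; runs accepted only when relative SD < 10%.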

MCF7 = assay: Antiproliferative activity against human MCF7 cells after 48 hrs by SRB assay; format: functional, cell-based; conditions: MCF7, 48 h; outline: as §1
[1] = Selectivity ratio of IC50 for human HT-29 cells to IC50 for human MCF7 cells; format: functional
Outline: (§2)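 Ratio is IC50 in reference line over IC50 in sensitive line. […] Cells in DMEM with 5% calf serum at 37 °C. At least two experiments, triplicate cultures; assay accepted when relative SD < 10%.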

[2] = Selectivity ratio of IC50 for human M21 cells to IC50 for human MCF7 cells; format: functional; outline: as §2
M21 = assay: Antiproliferative activity against human M21 cells after 48 hrs by SRB assay; format: functional, cell-based; conditions: M21, 48 h; outline: as §1

SMILES | IC50 (HT-29) [µM] | IC50 (MCF7) [µM] | Ratio IC50 [1] | Ratio IC50 [2] | IC50 (M21) [µM]
COc1cccc(OS(=O)(=O)c2ccc(N3CCN(C)C3=O)cc2)c1 | 2.5 | 3 | 0.8 | 0.6 | 1.6
CCN1CCN(c2ccc(S(=O)(=O)Oc3ccc(OC)c(OC)c3)cc2)C1=O | 37 | 39.1 | 1 | 0.9 | 35
CCCCN1CCN(c2ccc(S(=O)(=O)Oc3cccc(I)c3)cc2)C1=O | 9.6 | 0.058 | 170 | 400 | 23
CCCN1CCN(c2ccc(S(=O)(=O)Oc3cccc(Cl)c3)cc2)C1=O | 13 | 0.38 | 34 | 23 | 8.6
COc1cc(OC)cc(OS(=O)(=O)c2ccc(N3CCN(C)C3=O)cc2)c1 | 0.19 | 0.23 | 0.9 | 0.4 | 0.082
CCN1CCN(c2ccc(S(=O)(=O)Oc3cc(OC)c(OC)c(OC)c3)cc2)C1=O | 0.64 | 0.7 | 0.9 | 1.2 | 0.87
CCN1CCN(c2ccc(S(=O)(=O)Oc3cc(OC)cc(OC)c3)cc2)C1=O | 4.3 | 3.5 | 1.2 | 1.2 | 4.2
CCCN1CCN(c2ccc(S(=O)(=O)Oc3ccc(C)cc3C)cc2)C1=O | 26 | 1.5 | 17 | 6.5 | 9.7
CCCCN1CCN(c2ccc(S(=O)(=O)Oc3ccc(OC)c(OC)c3)cc2)C1=O | 21 | 0.34 | 61 | >300 | > 100
CCCCN1CCN(c2ccc(S(=O)(=O)Oc3cccc(Cl)c3)cc2)C1=O | 21 | 0.11 | 190 | 820 | 90
CCCN1CCN(c2ccc(S(=O)(=O)Oc3cc(Cl)c(Cl)cc3Cl)cc2)C1=O | 19 | 13 | 1.5 | 1.2 | 15
CCN1CCN(c2ccc(S(=O)(=O)Oc3cccc(OC)c3)cc2)C1=O | 22 | 14 | 1.6 | 0.5 | 7
CCc1ccccc1OS(=O)(=O)c1ccc(N2CCN(C)C2=O)cc1 | 4.6 | 26 | 0.2 | 0.1 | 2.3
CCN1CCN(c2ccc(S(=O)(=O)Oc3cccc(Br)c3)cc2)C1=O | 3.8 | 2.5 | 1.5 | 1.4 | 3.4
CCCCN1CCN(c2ccc(S(=O)(=O)Oc3cccc(Br)c3)cc2)C1=O | 16 | 0.085 | 190 | 410 | 35
CCCCN1CCN(c2ccc(S(=O)(=O)Oc3cccc(F)c3)cc2)C1=O | 76 | 0.31 | 250 | >320 | > 100
CCCN1CCN(c2ccc(S(=O)(=O)Oc3cccc(F)c3)cc2)C1=O | 18 | 24 | 0.8 | 0.5 | 12
CCCCN1CCN(c2ccc(S(=O)(=O)Oc3ccccc3)cc2)C1=O | > 100 | 8.8 | >11 | >11 | > 100
Cc1ccccc1OS(=O)(=O)c1ccc(N2CCN(C)C2=O)cc1 | 4.8 | 5.6 | 0.9 | 0.5 | 2.9
CCCN1CCN(c2ccc(S(=O)(=O)Oc3cccc(OC)c3)cc2)C1=O | 25 | 6.3 | 4 | 1.6 | 10
